Source: ChEMBL document CHEMBL3808280, “GroEL/ES inhibitors as potential antibiotics” (Bioorg Med Chem Lett, 2016)

How the values were obtained:
Escherichia coli [1] = experiment: Antibacterial activity against Escherichia coli DH5alpha assessed as reduction in bacterial growth incubated for 6 to 8 hrs; assay type: functional, organism-based; conditions: DH5[alpha]
E. coli GroEL/ES [2] = target: T1, E. coli GroEL/ES (Escherichia coli, UniProt P0A6F5); experiment: Inhibition of Escherichia coli GroEL/GroES using Escherichia coli GroEL expressed in Escherichia coli DH5alpha cells and Escherichia coli GroES expressed in Escherichia coli BL21(DE3) cells assessed as reduction in pig heart native refolded MDH-mediated NADH production by micro plate reader analysis
In short: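 Native MDH counter-screen. GroEL/ES-dMDH refolding run 60 min at 37°C, then EDTA-quenched without compound. IC50 averaged from at least triplicate.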

[3] = Cytotoxicity against human THLE3 cells assessed as reduction in cell viability after 48 hrs by alamar blue assay; assay type: cell-based; conditions: THLE3, 48 h
E. coli GroEL/ES [4] = target: T1, E. coli GroEL/ES; experiment: Inhibition of Escherichia coli GroEL/GroES using Escherichia coli GroEL expressed in Escherichia coli DH5alpha cells and Escherichia coli GroES expressed in Escherichia coli BL21(DE3) cells assessed as inhibition of denatured pig heart MDH refolding by measuring reduction in NADH production incubated for 60 mins by micro plate reader analysis
In short: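 Denatured MDH (guanidine-HCl/DTT, 30 min RT) bound to GroEL with GroES in Tris pH 7.4, KCl, MgCl2, DTT buffer. 60 min at 37°C, EDTA quench to 100 mM. Refolded MDH activity read with mesoxalate/NADH at 340 nm. Log-averaged IC50 from replicates.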

Pseudomonas aeruginosa = experiment: Antibacterial activity against multidrug resistant Pseudomonas aeruginosa NCTC 10332 (ATCC 10145) assessed as reduction in bacterial growth incubated for 6 to 8 hrs; assay type: functional, organism-based
In short: (§1)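 Broth proliferation assay. S. aureus and MRSA grown in ATCC Medium 18, other pathogens in Brain Heart Infusion. Stagnant incubation at 37°C under breathable seal. OD600 read at mid-log (6-8 h) and corrected with bacteria-free baseline plates. EC50 by variable-slope nonlinear fit, at least triplicate.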

E. coli GroEL/ES [5] = target: T1, E. coli GroEL/ES; experiment: Inhibition of Escherichia coli GroEL/GroES using Escherichia coli GroEL expressed in Escherichia coli DH5alpha cells and Escherichia coli GroES expressed in Escherichia coli BL21(DE3) cells assessed as reduction in denatured pig heart MDH ATPase activity by malachite green dye based assay
[6] = tested on: Klebsiella pneumoniae subsp. pneumoniae; experiment: Antibacterial activity against multidrug resistant Klebsiella pneumoniae subsp. pneumoniae NCTC 9633 (ATCC 13883) assessed as reduction in bacterial growth incubated for 6 to 8 hrs; assay type: functional, organism-based; in short: as §1
HSP60/HSP10 [7] = target: T2, HSP60/HSP10 (Homo sapiens, UniProt P10809); experiment: Inhibition of human HSP60/HSP10 expressed in Escherichia coli Rosetta2(DE3) cells assessed as reduction in denatured pig heart MDH ATPase activity by malachite green dye based assay
Acinetobacter baumannii = experiment: Antibacterial activity against multidrug resistant Acinetobacter baumannii 2208 (ATCC 19606) assessed as reduction in bacterial growth incubated for 6 to 8 hrs; assay type: functional; in short: as §1
Bacillus subtilis = experiment: Antibacterial activity against Bacillus subtilis 168 assessed as reduction in bacterial growth incubated for 6 to 8 hrs; assay type: functional, organism-based; conditions: subsp. subtilis str. 168
E. coli GroEL/ES [8] = target: T1, E. coli GroEL/ES; experiment: Inhibition of Escherichia coli GroEL/GroES using Escherichia coli GroEL expressed in Escherichia coli DH5alpha cells and Escherichia coli GroES expressed in Escherichia coli BL21(DE3) cells assessed as reduction in native refolded rhodanese-mediated thiocyanate production by micro plate reader analysis
Escherichia coli [9] = experiment: Antibacterial activity against Escherichia coli SM101 assessed as reduction in bacterial growth incubated for 12 hrs by UV-Vis spectrophotometric analysis; assay type: functional, organism-based; conditions: SM101, 12 h
Staphylococcus aureus [10] = experiment: Antibacterial activity against methicillin resistant Staphylococcus aureus subsp. aureus HPV107 (ATCC BAA-44) assessed as reduction in bacterial growth incubated for 6 to 8 hrs; assay type: functional, organism-based; in short: as §1
Enterococcus faecium = experiment: Antibacterial activity against multidrug resistant Enterococcus faecium NCTC 7171 (ATCC 19434) assessed as reduction in bacterial growth incubated for 6 to 8 hrs; assay type: functional, organism-based; in short: as §1
Staphylococcus aureus [11] = experiment: Antibacterial activity against methicillin susceptible Staphylococcus aureus subsp. aureus Seattle 1945 (ATCC 25923) assessed as reduction in bacterial growth incubated for 6 to 8 hrs
E. coli GroEL/ES [12] = target: T1, E. coli GroEL/ES; experiment: Inhibition of Escherichia coli GroEL/GroES using Escherichia coli GroEL expressed in Escherichia coli DH5alpha cells and Escherichia coli GroES expressed in Escherichia coli BL21(DE3) cells assessed as inhibition of denatured rhodanese refolding by measuring reduction in thiocyanate production incubated for 60 mins by micro plate reader analysis
In short: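 Urea-denatured rhodanese bound to GroEL/GroES in folding buffer containing thiosulfate. After 60 min at 37°C, thiocyanate reaction (KCN, thiosulfate, phosphate) run, then formaldehyde quench and ferric nitrate added. Fe(SCN)3 read at 460 nm after 15 min RT, with protein-free baseline plates.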

HSP60/HSP10 [13] = target: T2, HSP60/HSP10; experiment: Inhibition of human HSP60/HSP10 expressed in Escherichia coli Rosetta2(DE3) cells assessed as inhibition of denatured pig heart MDH refolding by measuring reduction in NADH production incubated for 60 mins by micro plate reader analysis
In short: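 Pig heart MDH was denatured in guanidine-HCl (dMDH) and complexed with HSP60, then HSP10, in Tris pH 7.4/KCl/MgCl2/DTT buffer. EDTA quench (100 mM final); refolded MDH activity was followed with mesoxalate/NADH at 340 nm.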

Enterobacter cloacae = experiment: Antibacterial activity against multidrug resistant Enterobacter cloacae subsp. cloacae CDC 442-68 (ATCC 13047) assessed as reduction in bacterial growth incubated for 6 to 8 hrs; assay type: functional, organism-based; in short: as §1
HEK293 = experiment: Cytotoxicity against HEK293 cells assessed as reduction in cell viability after 48 hrs by alamar blue assay; assay type: cell-based; conditions: Homo sapiens, HEK293, 48 h
Escherichia coli [14] = experiment: Antibacterial activity against acrB-deficient Escherichia coli MC4100 assessed as reduction in bacterial growth incubated for 6 to 8 hrs; assay type: functional, organism-based

T1 sequence (P0A6F5 whole entry, looked up): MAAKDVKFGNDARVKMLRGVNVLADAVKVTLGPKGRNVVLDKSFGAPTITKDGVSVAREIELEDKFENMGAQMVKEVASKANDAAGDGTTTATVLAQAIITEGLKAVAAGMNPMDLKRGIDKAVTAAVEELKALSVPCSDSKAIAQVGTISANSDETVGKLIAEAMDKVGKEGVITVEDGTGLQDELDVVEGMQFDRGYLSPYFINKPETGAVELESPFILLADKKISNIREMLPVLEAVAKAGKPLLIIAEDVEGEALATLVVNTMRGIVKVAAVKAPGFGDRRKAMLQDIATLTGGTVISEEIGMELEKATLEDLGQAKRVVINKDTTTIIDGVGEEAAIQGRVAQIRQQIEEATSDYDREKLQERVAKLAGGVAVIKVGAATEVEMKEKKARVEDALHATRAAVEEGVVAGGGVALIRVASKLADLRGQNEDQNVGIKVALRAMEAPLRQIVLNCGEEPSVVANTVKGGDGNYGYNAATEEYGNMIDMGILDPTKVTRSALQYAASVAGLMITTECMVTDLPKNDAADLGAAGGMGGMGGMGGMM
T2 sequence (P10809 whole entry): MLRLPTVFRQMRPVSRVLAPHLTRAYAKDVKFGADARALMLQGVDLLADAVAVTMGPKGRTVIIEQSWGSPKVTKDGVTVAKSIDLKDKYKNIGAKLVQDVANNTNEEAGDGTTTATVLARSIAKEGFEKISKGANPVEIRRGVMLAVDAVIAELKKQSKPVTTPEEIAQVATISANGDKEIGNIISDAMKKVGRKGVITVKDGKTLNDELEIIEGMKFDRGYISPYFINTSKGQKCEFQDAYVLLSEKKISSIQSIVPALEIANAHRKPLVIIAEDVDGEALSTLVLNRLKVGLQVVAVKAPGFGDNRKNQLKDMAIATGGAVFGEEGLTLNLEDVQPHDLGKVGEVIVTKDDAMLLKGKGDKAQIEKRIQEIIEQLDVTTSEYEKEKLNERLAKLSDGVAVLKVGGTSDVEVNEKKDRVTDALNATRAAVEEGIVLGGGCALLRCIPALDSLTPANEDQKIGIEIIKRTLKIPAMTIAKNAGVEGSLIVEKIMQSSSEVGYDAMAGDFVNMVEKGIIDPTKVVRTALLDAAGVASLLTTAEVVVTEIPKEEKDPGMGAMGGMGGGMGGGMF
T2 sequence (P61604 whole entry, further chain): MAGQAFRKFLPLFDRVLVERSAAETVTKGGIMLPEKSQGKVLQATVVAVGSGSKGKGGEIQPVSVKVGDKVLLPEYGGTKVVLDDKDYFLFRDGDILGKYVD

O=C1/C(=C/c2ccc(O)c(O)c2)SC(=S)N1c1ccc(O)cc1
EC50 (Escherichia coli [1]): > 100 µM
IC50 (E. coli GroEL/ES [2]): > 62.5 µM
EC50 [3]: 16 µM
IC50 (E. coli GroEL/ES [4]): 0.69 µM
EC50 (Pseudomonas aeruginosa): > 100 µM
IC50 (E. coli GroEL/ES [5]): > 250 µM
EC50 [6]: > 100 µM
IC50 (HSP60/HSP10 [7]): > 250 µM
EC50 (Acinetobacter baumannii): 58 µM
EC50 (Bacillus subtilis): 25 µM
IC50 (E. coli GroEL/ES [8]): 14 µM
EC50 (Escherichia coli [9]): 27 µM
EC50 (Staphylococcus aureus [10]): 9.1 µM
EC50 (Enterococcus faecium): 90 µM
EC50 (Staphylococcus aureus [11]): 14 µM
IC50 (E. coli GroEL/ES [12]): 0.58 µM
IC50 (HSP60/HSP10 [13]): 4.9 µM
EC50 (Enterobacter cloacae): > 100 µM
EC50 (HEK293): 23 µM
EC50 (Escherichia coli [14]): 92 µM

O=C(/C=C/c1cccc([N+](=O)[O-])c1)c1ccc(NC(=O)c2ccco2)cc1
EC50 (Escherichia coli [1]): > 100 µM
IC50 (E. coli GroEL/ES [2]): > 62.5 µM
EC50 [3]: > 100 µM
IC50 (E. coli GroEL/ES [4]): 0.93 µM
EC50 (Pseudomonas aeruginosa): > 100 µM
IC50 (E. coli GroEL/ES [5]): 80 µM
EC50 [6]: > 100 µM
IC50 (HSP60/HSP10 [7]): > 250 µM
EC50 (Acinetobacter baumannii): > 100 µM
EC50 (Bacillus subtilis): > 100 µM
IC50 (E. coli GroEL/ES [8]): > 100 µM
EC50 (Escherichia coli [9]): 76 µM
EC50 (Staphylococcus aureus [10]): > 100 µM
EC50 (Enterococcus faecium): > 100 µM
EC50 (Staphylococcus aureus [11]): > 100 µM
IC50 (E. coli GroEL/ES [12]): 1.4 µM
IC50 (HSP60/HSP10 [13]): 1.6 µM
EC50 (Enterobacter cloacae): > 100 µM
EC50 (HEK293): > 100 µM
EC50 (Escherichia coli [14]): > 100 µM

O=C(CC1Nc2cccc3cccc(c23)NC1=O)Nc1cccc([N+](=O)[O-])c1 (stereo not given)
EC50 (Escherichia coli [1]): > 100 µM
IC50 (E. coli GroEL/ES [2]): > 62.5 µM
EC50 [3]: 61 µM
IC50 (E. coli GroEL/ES [4]): 42 µM
EC50 (Pseudomonas aeruginosa): > 100 µM
IC50 (E. coli GroEL/ES [5]): 217 µM
EC50 [6]: > 100 µM
IC50 (HSP60/HSP10 [7]): > 250 µM
EC50 (Acinetobacter baumannii): > 100 µM
EC50 (Bacillus subtilis): 72 µM
IC50 (E. coli GroEL/ES [8]): 10 µM
EC50 (Escherichia coli [9]): 68 µM
EC50 (Staphylococcus aureus [10]): 54 µM
EC50 (Enterococcus faecium): 15 µM
EC50 (Staphylococcus aureus [11]): 84 µM
IC50 (E. coli GroEL/ES [12]): 11 µM
IC50 (HSP60/HSP10 [13]): > 100 µM
EC50 (Enterobacter cloacae): > 100 µM
EC50 (HEK293): 62 µM
EC50 (Escherichia coli [14]): > 100 µM

Cc1ccc(S(=O)(=O)Nc2ccc(-c3nc4ccc(NS(=O)(=O)c5ccc(C)cc5)cc4[nH]3)cc2)cc1
EC50 (Escherichia coli [1]): > 100 µM
IC50 (E. coli GroEL/ES [2]): > 62.5 µM
EC50 [3]: 29 µM
IC50 (E. coli GroEL/ES [4]): 7.5 µM
EC50 (Pseudomonas aeruginosa): > 100 µM
IC50 (E. coli GroEL/ES [5]): 119 µM
EC50 [6]: > 100 µM
IC50 (HSP60/HSP10 [7]): 106 µM
EC50 (Acinetobacter baumannii): > 100 µM
EC50 (Bacillus subtilis): > 100 µM
IC50 (E. coli GroEL/ES [8]): > 100 µM
EC50 (Escherichia coli [9]): > 100 µM
EC50 (Staphylococcus aureus [10]): > 100 µM
EC50 (Enterococcus faecium): > 100 µM
EC50 (Staphylococcus aureus [11]): > 100 µM
IC50 (E. coli GroEL/ES [12]): 30 µM
IC50 (HSP60/HSP10 [13]): 89 µM
EC50 (Enterobacter cloacae): > 100 µM
EC50 (HEK293): 34 µM
EC50 (Escherichia coli [14]): > 100 µM

O=C(/C=C/c1ccco1)c1ccc(NC(=O)c2cccs2)cc1
EC50 (Escherichia coli [1]): > 100 µM
IC50 (E. coli GroEL/ES [2]): > 62.5 µM
EC50 [3]: 34 µM
IC50 (E. coli GroEL/ES [4]): 3.6 µM
EC50 (Pseudomonas aeruginosa): > 100 µM
IC50 (E. coli GroEL/ES [5]): > 250 µM
EC50 [6]: > 100 µM
IC50 (HSP60/HSP10 [7]): > 250 µM
EC50 (Acinetobacter baumannii): > 100 µM
EC50 (Bacillus subtilis): > 100 µM
IC50 (E. coli GroEL/ES [8]): > 100 µM
EC50 (Escherichia coli [9]): > 100 µM
EC50 (Staphylococcus aureus [10]): 61 µM
EC50 (Enterococcus faecium): > 100 µM
EC50 (Staphylococcus aureus [11]): > 100 µM
IC50 (E. coli GroEL/ES [12]): 2.3 µM
IC50 (HSP60/HSP10 [13]): 8.2 µM
EC50 (Enterobacter cloacae): > 100 µM
EC50 (HEK293): 55 µM
EC50 (Escherichia coli [14]): > 100 µM

O=C(/C=C/c1ccc([N+](=O)[O-])cc1)c1ccc(O)c(O)c1
EC50 (Escherichia coli [1]): > 100 µM
IC50 (E. coli GroEL/ES [2]): > 62.5 µM
EC50 [3]: 9.9 µM
IC50 (E. coli GroEL/ES [4]): 1.2 µM
EC50 (Pseudomonas aeruginosa): > 100 µM
IC50 (E. coli GroEL/ES [5]): 216 µM
EC50 [6]: > 100 µM
IC50 (HSP60/HSP10 [7]): > 250 µM
EC50 (Acinetobacter baumannii): > 100 µM
EC50 (Bacillus subtilis): > 100 µM
IC50 (E. coli GroEL/ES [8]): 12 µM
EC50 (Escherichia coli [9]): 48 µM
EC50 (Staphylococcus aureus [10]): 40 µM
EC50 (Enterococcus faecium): > 100 µM
EC50 (Staphylococcus aureus [11]): 23 µM
IC50 (E. coli GroEL/ES [12]): 0.83 µM
IC50 (HSP60/HSP10 [13]): 5.2 µM
EC50 (Enterobacter cloacae): > 100 µM
EC50 (HEK293): 12 µM
EC50 (Escherichia coli [14]): > 100 µM

O=C(Nc1cc([N+](=O)[O-])ccc1O)c1ccc2c(c1)C(=O)N(Cc1ccccc1)C2=O
EC50 (Escherichia coli [1]): > 100 µM
IC50 (E. coli GroEL/ES [2]): > 62.5 µM
EC50 [3]: > 100 µM
IC50 (E. coli GroEL/ES [4]): 24 µM
EC50 (Pseudomonas aeruginosa): 85 µM
IC50 (E. coli GroEL/ES [5]): 187 µM
EC50 [6]: > 100 µM
IC50 (HSP60/HSP10 [7]): > 250 µM
EC50 (Acinetobacter baumannii): > 100 µM
EC50 (Bacillus subtilis): > 100 µM
IC50 (E. coli GroEL/ES [8]): > 100 µM
EC50 (Escherichia coli [9]): > 100 µM
EC50 (Staphylococcus aureus [10]): 15 µM
EC50 (Enterococcus faecium): > 100 µM
EC50 (Staphylococcus aureus [11]): > 100 µM
IC50 (E. coli GroEL/ES [12]): 28 µM
IC50 (HSP60/HSP10 [13]): 38 µM
EC50 (Enterobacter cloacae): > 100 µM
EC50 (HEK293): > 100 µM
EC50 (Escherichia coli [14]): > 100 µM
